Assay [1] has as its target T1, IMP-1 (Serratia marcescens, UniProt P52699). Kind of assay: IC50 assay, nitrocefin hydrolysis, 10 min preincubation. It is filed as biochemical.
The target of assay [2] is T2, L1 (Stenotrophomonas maltophilia, UniProt P52700). Described as above. It is filed as biochemical, S. maltophilia.
The target of assay [3] is T2, L1. Kind of assay: Ki determination, slow-binding progress curves with nitrocefin. The class given is biochemical, S. maltophilia. In outline:
(§1)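 Enzyme was added to nitrocefin in excess, with inhibitor dilutions spanning the variable-rate range: IMP-1 60 pM with 25 μM nitrocefin, VIM-2 39.2 pM with 100 μM, NDM-1 600 pM with 15 μM, L1 308 pM with 50 μM. Buffer was 50 mM HEPES pH 7.2, 50 μg/mL BSA, 0.01% Triton X-100, read at 482 nm and 30 °C for 10 min. Progress curves gave kobs; a linear fit of kobs versus [I] gave k–0 and Kiapp, then Ki.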

The target in assay [4] is T3, VIM-2 (Escherichia coli, UniProt Q5U7L7). Description: IC50 assay, nitrocefin hydrolysis, 10 min preincubation. The class given is biochemical.
The target in assay [5] is T1, IMP-1. Description: Ki determination, slow-binding progress curves with nitrocefin. The class given is biochemical. In outline:
as §1

Assay [6] deals with T3, VIM-2. The assay is described as above. The class given is biochemical. The procedure, abridged: as §1
For assay [7], the target named is T4, NDM-1 (Klebsiella pneumoniae, UniProt C7C422). The assay is described as above. The class given is biochemical. In outline:
as §1

Assay [8] addresses T4, NDM-1. Kind of assay: IC50 assay, nitrocefin hydrolysis, 10 min preincubation. It is filed as biochemical.
For assay [9], the system named is MBLs (VIM-2, NDM-1, IMP-1, L1). Description: IC50 assay, summary over the MBLs tested. It is filed as biochemical.
The test system of assay [10] is K. pneumoniae UWB116 (NDM-1). The settings on record: NDM-1-producing K. pneumoniae clinical isolate, cited from earlier work.
Assay [11] deals with S. maltophilia K279a (L1, L2). Kind of assay: Meropenem MIC, broth microdilution, clinical strain. The settings on record: Stenotrophomonas maltophilia, read-out: Meropenem MIC. The class given is cell-based.
For assay [12], the system named is non-MBL-producing K. pneumoniae. The settings on record: non-MBL-producing strain; cited from earlier work.
Assay [13] has as its system P. aeruginosa UWB41 (VIM-2). Description: Meropenem MIC, broth microdilution, clinical strain. The settings on record: Pseudomonas aeruginosa, read-out: Meropenem MIC. It is filed as cell-based.
The subject of assay [14] is E. coli MG1655 vector only. Kind of assay: Meropenem MIC, broth microdilution. It is filed as cell-based. The settings on record: Escherichia coli, MG1655, read-out: Meropenem MIC.
In assay [15] the test system is non-MBL-producing C. freundii. Conditions: non-MBL-producing strain; cited from earlier work.
Assay [16] has as its system S. maltophilia JKWZP (L1, L2). Kind of assay: Meropenem MIC, broth microdilution, RND pump knockout strain. The class given is cell-based. Conditions: Stenotrophomonas maltophilia, read-out: Meropenem MIC.
The test system of assay [17] is E. coli MG1655 IMP-1. Kind of assay: Meropenem MIC, broth microdilution. The class given is cell-based. Conditions: Escherichia coli, MG1655, read-out: Meropenem MIC.
Assay [18] has as its system E. coli MG1655 NDM-1. Description: Meropenem MIC, broth microdilution. The class given is cell-based. Conditions: Escherichia coli, MG1655, read-out: Meropenem MIC.
Assay [19] relates to C. freundii D571 NDM-1. Description: Meropenem MIC, broth microdilution. It is filed as cell-based. The settings on record: Citrobacter freundii, D571NDM1, read-out: Meropenem MIC.
In assay [20] the test system is En. aerogenes 15-8358A NDM-1. Kind of assay: Meropenem MIC, broth microdilution. It is filed as cell-based. Conditions: Klebsiella aerogenes, read-out: Meropenem MIC.
Assay [21] relates to P. putida #UWB24 (VIM-2). Kind of assay: Meropenem MIC, broth microdilution, clinical strain. It is filed as cell-based. The settings on record: in the absence of inhibitor.
Assay [22] deals with K. pneumoniae Ecl8 NDM-1. Kind of assay: Meropenem MIC, broth microdilution. The class given is cell-based. The settings on record: Klebsiella pneumoniae, ECL8NDM1, read-out: Meropenem MIC.
Assay [23] relates to non-MBL-producing En. aerogenes. The settings on record: non-MBL-producing strain; cited from earlier work.
Assay [24] deals with E. coli MG1655 VIM-1. Kind of assay: Meropenem MIC, broth microdilution. It is filed as cell-based. The settings on record: Escherichia coli, MG1655, read-out: Meropenem MIC.
The test system of assay [25] is P. aeruginosa UWB78 (VIM-2). Description: Meropenem MIC, broth microdilution, clinical strain. The class given is cell-based. The settings on record: in the absence of inhibitor.

≈ marks a conversion by molar mass, not a printed value. Read-outs that look alike come from different tables or passages of the source.

T1 sequence (P52699 19-246, looked up): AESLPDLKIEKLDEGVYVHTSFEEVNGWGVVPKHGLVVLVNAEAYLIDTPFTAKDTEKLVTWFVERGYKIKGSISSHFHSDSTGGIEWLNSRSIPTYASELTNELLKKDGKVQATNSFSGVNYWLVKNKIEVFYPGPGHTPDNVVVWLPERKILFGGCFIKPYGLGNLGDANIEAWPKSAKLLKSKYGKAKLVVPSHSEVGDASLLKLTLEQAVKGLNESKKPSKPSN
T4 sequence (C7C422 29-270, looked up, species assumed): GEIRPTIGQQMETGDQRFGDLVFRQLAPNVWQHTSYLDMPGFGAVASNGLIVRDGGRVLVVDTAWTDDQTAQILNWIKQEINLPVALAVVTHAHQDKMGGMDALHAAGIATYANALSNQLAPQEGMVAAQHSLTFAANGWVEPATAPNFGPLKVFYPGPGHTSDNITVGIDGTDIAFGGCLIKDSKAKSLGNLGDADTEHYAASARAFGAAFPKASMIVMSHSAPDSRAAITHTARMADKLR
T2 sequence (P52700 34-290): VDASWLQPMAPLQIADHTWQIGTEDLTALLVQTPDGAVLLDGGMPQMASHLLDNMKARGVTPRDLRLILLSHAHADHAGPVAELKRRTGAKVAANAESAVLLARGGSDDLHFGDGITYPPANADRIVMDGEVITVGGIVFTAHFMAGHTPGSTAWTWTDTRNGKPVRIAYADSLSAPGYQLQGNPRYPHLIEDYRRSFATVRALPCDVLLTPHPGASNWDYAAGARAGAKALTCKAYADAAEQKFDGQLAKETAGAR

For `O=C(O)c1cccc(C(O)P(=O)(O)O)n1` (stereo not shown) [3b, 6-[hydroxy(phosphono)methyl]picolinic acid], the IC50 worked out at 7.2 µM in assay [1], 2.05 µM in assay [2] and 1.9 µM in assay [4]. The Ki came to 0.4 ± 0.1 µM in assay [3], 1.5 ± 0.1 µM in assay [5], 0.61 ± 0.04 µM in [6] and 0.078 ± 0.008 µM in assay [7]. In addition, in [6] (VIM-2), the “Dissociative t1/2 = 2 / k-0” value was 6 min.

With `O=C(O)c1cccc(C(N(Cc2ccccc2)C(=O)c2cccs2)P(=O)(O)O)n1` (stereo not shown) [3c, 6-[(N-benzyl-1-thiophen-2-ylformamido)(phosphono)methyl]picolinic acid], the half-inhibitory concentration (IC50) in [8] is 0.306 µM; in [1] it was 2.91 µM; in assay [2], 1.57 µM; in assay [4], 0.464 µM; in assay [9] (read-out: IC50, range, against NDM-1, VIM-2 and IMP-1) it was 0.306 to 2.91 µM. Besides, the “potency compared to 3a” value in assay [2] (IC50, against L1) is approximately 0.9 fold. The Ki is 0.4 ± 0.1 µM in assay [3], 0.4 ± 0.2 µM in assay [5], 0.038 ± 0.009 µM in assay [6] and 0.034 ± 0.006 µM in assay [7]. The “Dissociative t1/2 = 2 / k-0” value in [5] (IMP-1) was found to be 25 min. For the same molecule, the “improved potency compared to 3a” value in assay [9] (IC50, against NDM-1, VIM-2 and IMP-1) is given as 1.2–2.8 fold.

For the molecule `N[C@H](CN[C@H](CN[C@@H](CC(=O)O)C(=O)O)C(=O)O)C(=O)O` [AMA, aspergillomarasmine A], the “Meropenem MIC” value in assay [10] (in the presence of 16 mg/L AMA) is 0.25 µg/mL; in assay [10] (in the presence of 32 mg/L AMA), less than 0.125 µg/mL.

Regarding `C[C@@H](O)[C@H]1C(=O)N2C(C(=O)O)=C(S[C@@H]3CN[C@H](C(=O)N(C)C)C3)[C@H](C)[C@H]12` [Meropenem], the MIC was 16 µg/mL (≈ 41.7 µM) in [11]; 128 µg/mL (≈ 334 µM) in assay [13]; less than 0.25 µg/mL in assay [14]; 32 µg/mL (≈ 83.4 µM) in [16]; 16 µg/mL (≈ 41.7 µM) in assay [17]; more than 256 µg/mL in assay [18]. For the same molecule, the MIC is 32 µg/mL (≈ 83.4 µM) in assay [19], 64 µg/mL (≈ 167 µM) in assay [20], more than 256 µg/mL in assay [22] and 4 µg/mL (≈ 10.4 µM) in [24]. Further, the “Meropenem MIC” value is not above 0.25 µg/mL in assay [12]; 0.06 µg/mL in assay [15]; 64 mg L^–1 in assay [21]; 0.06 µg/mL in assay [23]; 64 mg L^–1 in assay [25].

Take `O=C(O)c1ccccn1` [compound 1, 2-picolinic acid]: the IC50 in assay [8] is more than 100 µM; in assay [1], more than 100 µM; in assay [2] it was more than 100 µM; in assay [4], 32.2 µM.

As to `Cc1cccc(C(=O)O)n1` [compound 2, 6-methylpicolinic acid], the IC50 in assay [8], in [1], in [2] and in [4] was more than 100 µM throughout.

In the case of `O=P(O)(O)Cc1ccccn1` [compound 4, (pyridin-2-ylmethyl)phosphonic acid], the IC50 in assay [8] is more than 1000 µM; in [1], more than 100 µM; in assay [2] it was more than 1000 µM; in [4], 171 µM.
